Results taken from ChEMBL document CHEMBL1268976, “Stereocontrolled facile synthesis and antimicrobial activity of oximes and oxime ethers of diversely substituted bispidines” (2010).
Converted amounts (≈) assume the structure as drawn.

What was measured:
Assay type in all cases: functional
[1] = tested on: Bacillus subtilis; experiment: Antibacterial activity against Bacillus subtilis by broth microdilution method
Method in brief: (§1)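 In vitro broth microdilution following the NCCLS standard for bacteria (M7-A5). The test panel was Bacillus subtilis, Staphylococcus aureus, Klebsiella pneumoniae and Pseudomonas aeruginosa.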

[2] = tested on: Staphylococcus aureus; experiment: Antibacterial activity against Staphylococcus aureus by broth microdilution method; method in brief: as §1
[3] = tested on: Klebsiella pneumoniae; experiment: Antibacterial activity against Klebsiella pneumoniae by broth microdilution method; method in brief: as §1
[4] = tested on: Pseudomonas aeruginosa; experiment: Antibacterial activity against Pseudomonas aeruginosa by broth microdilution method; method in brief: as §1
[5] = tested on: Candida albicans; experiment: Antifungal activity against Candida albicans by broth microdilution method
Method in brief: (§2)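 Fungal panel of Candida albicans, Candida parapsilosis, Aspergillus niger and Cryptococcus neoformans, tested in vitro by standard NCCLS broth microdilution. The yeast susceptibility reference cited is M27-A.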

[6] = tested on: Candida parapsilosis; experiment: Antifungal activity against Candida parapsilosis by broth microdilution method; conditions: Lodderomyces parapsilosis; method in brief: as §2
[7] = tested on: Aspergillus niger; experiment: Antifungal activity against Aspergillus niger by broth microdilution method; method in brief: as §2
[8] = tested on: Cryptococcus neoformans; experiment: Antimicrobial activity against Cryptococcus neoformans by broth microdilution method; method in brief: as §2

Compound	MIC90 [1] [µg/mL]	MIC90 [2] [µg/mL]	MIC90 [3] [µg/mL]	MIC90 [4] [µg/mL]	MIC90 [5] [µg/mL]	MIC90 [6] [µg/mL]	MIC90 [7] [µg/mL]	MIC90 [8] [µg/mL]
CON=C1C2C(c3ccc(OC)cc3)NC(c3ccc(OC)cc3)C1C(c1ccc(OC)cc1)NC2c1ccc(OC)cc1 (configuration not stated)	64 (≈ 108 µM)	32 (≈ 53.9 µM)	> 128	16 (≈ 26.9 µM)	> 128	128 (≈ 216 µM)	16 (≈ 26.9 µM)	16 (≈ 26.9 µM)
CON=C1C2C(c3ccc(Cl)cc3)NC(c3ccc(Cl)cc3)C1C(c1ccc(Cl)cc1)NC2c1ccc(Cl)cc1 (configuration not stated)	128 (≈ 209 µM)	32 (≈ 52.3 µM)	4 (≈ 6.54 µM)	8 (≈ 13.1 µM)	4 (≈ 6.54 µM)	> 128	16 (≈ 26.2 µM)	> 128
ON=C1C2C(c3cccc(Oc4ccccc4)c3)NC(c3cccc(Oc4ccccc4)c3)C1C(c1cccc(Oc3ccccc3)c1)NC2c1cccc(Oc2ccccc2)c1 (configuration not stated)	> 128	> 128	> 128	> 128	128 (≈ 155 µM)	128 (≈ 155 µM)	> 128	> 128
CC(C)c1ccc(C2NC(c3ccc(C(C)C)cc3)C3C(=NO)C2C(c2ccc(C(C)C)cc2)NC3c2ccc(C(C)C)cc2)cc1 (configuration not stated)	> 128	128 (≈ 204 µM)	128 (≈ 204 µM)	16 (≈ 25.5 µM)	> 128	32 (≈ 51 µM)	> 128	> 128
ON=C1C2C(c3cccc(F)c3)NC(c3cccc(F)c3)C1C(c1cccc(F)c1)NC2c1cccc(F)c1 (configuration not stated)	128 (≈ 241 µM)	> 128	64 (≈ 120 µM)	64 (≈ 120 µM)	32 (≈ 60.2 µM)	> 128	64 (≈ 120 µM)	> 128
Cc1ccccc1C1NC(c2ccccc2C)C2C(=NO)C1C(c1ccccc1C)NC2c1ccccc1C (configuration not stated)	> 128	128 (≈ 248 µM)	> 128	32 (≈ 62.1 µM)	64 (≈ 124 µM)	8 (≈ 15.5 µM)	64 (≈ 124 µM)	> 128
CON=C1C2C(c3ccc(OCc4ccccc4)cc3)NC(c3ccc(OCc4ccccc4)cc3)C1C(c1ccc(OCc3ccccc3)cc1)NC2c1ccc(OCc2ccccc2)cc1 (configuration not stated)	> 128	> 128	64 (≈ 71.3 µM)	> 128	> 128	> 128	64 (≈ 71.3 µM)	> 128
COc1ccccc1C1NC(c2ccccc2OC)C2C(=NO)C1C(c1ccccc1OC)NC2c1ccccc1OC (configuration not stated)	> 128	> 128	64 (≈ 110 µM)	16 (≈ 27.6 µM)	> 128	32 (≈ 55.2 µM)	16 (≈ 27.6 µM)	32 (≈ 55.2 µM)
CON=C1C2C(c3ccccc3Br)NC(c3ccccc3Br)C1C(c1ccccc1Br)NC2c1ccccc1Br (configuration not stated)	> 128	> 128	> 128	> 128	> 128	64 (≈ 81.1 µM)	> 128	> 128
CON=C1C2C(c3ccccc3)NC(c3ccccc3)C1C(c1ccccc1)NC2c1ccccc1 (configuration not stated)	> 128	> 128	> 128	128 (≈ 270 µM)	128 (≈ 270 µM)	> 128	> 128	> 128
OC(Cn1cncn1)(Cn1cncn1)c1ccc(F)cc1F [FLUCONAZOLE]					1 (≈ 3.27 µM)	2 (≈ 6.53 µM)	4 (≈ 13.1 µM)	2 (≈ 6.53 µM)
CON=C1C2C(c3cccc(OC)c3)NC(c3cccc(OC)c3)C1C(c1cccc(OC)c1)NC2c1cccc(OC)c1 (configuration not stated)	> 128	128 (≈ 216 µM)	> 128	64 (≈ 108 µM)	128 (≈ 216 µM)	> 128	16 (≈ 26.9 µM)	128 (≈ 216 µM)
CCOc1ccc(C2NC(c3ccc(OCC)cc3)C3C(=NO)C2C(c2ccc(OCC)cc2)NC3c2ccc(OCC)cc2)cc1 (configuration not stated)	> 128	> 128	32 (≈ 50.3 µM)	32 (≈ 50.3 µM)	> 128	> 128	16 (≈ 25.2 µM)	64 (≈ 101 µM)
ON=C1C2C(c3ccccc3F)NC(c3ccccc3F)C1C(c1ccccc1F)NC2c1ccccc1F (configuration not stated)	64 (≈ 120 µM)	> 128	32 (≈ 60.2 µM)	16 (≈ 30.1 µM)	32 (≈ 60.2 µM)	64 (≈ 120 µM)	4 (≈ 7.53 µM)	> 128
GENTAMICIN	16	4	2	16				
CON=C1C2C(c3cccc(Br)c3)NC(c3cccc(Br)c3)C1C(c1cccc(Br)c1)NC2c1cccc(Br)c1 (configuration not stated)	> 128	> 128	> 128	> 128	> 128	> 128	> 128	> 128
CCCCOc1ccc(C2NC(c3ccc(OCCCC)cc3)C3C(=NO)C2C(c2ccc(OCCCC)cc2)NC3c2ccc(OCCCC)cc2)cc1 (configuration not stated)	> 128	> 128	64 (≈ 85.6 µM)	64 (≈ 85.6 µM)	> 128	> 128	32 (≈ 42.8 µM)	32 (≈ 42.8 µM)
ON=C1C2C(c3ccccc3Br)NC(c3ccccc3Br)C1C(c1ccccc1Br)NC2c1ccccc1Br (configuration not stated)	> 128	> 128	> 128	> 128	> 128	> 128	> 128	> 128
ON=C1C2C(c3ccccc3Cl)NC(c3ccccc3Cl)C1C(c1ccccc1Cl)NC2c1ccccc1Cl (configuration not stated)	> 128	64 (≈ 107 µM)	32 (≈ 53.6 µM)	16 (≈ 26.8 µM)	16 (≈ 26.8 µM)	> 128	8 (≈ 13.4 µM)	16 (≈ 26.8 µM)
C=CCOc1ccc(C2NC(c3ccc(OCC=C)cc3)C3C(=NOC)C2C(c2ccc(OCC=C)cc2)NC3c2ccc(OCC=C)cc2)cc1 (configuration not stated)	64 (≈ 91.7 µM)	> 128	16 (≈ 22.9 µM)	64 (≈ 91.7 µM)	> 128	32 (≈ 45.9 µM)	64 (≈ 91.7 µM)	> 128
CCOc1ccccc1C1NC(c2ccccc2OCC)C2C(=NO)C1C(c1ccccc1OCC)NC2c1ccccc1OCC (configuration not stated)	> 128	> 128	64 (≈ 101 µM)	32 (≈ 50.3 µM)	> 128	> 128	32 (≈ 50.3 µM)	64 (≈ 101 µM)
CCCOc1ccc(C2NC(c3ccc(OCCC)cc3)C3C(=NO)C2C(c2ccc(OCCC)cc2)NC3c2ccc(OCCC)cc2)cc1 (configuration not stated)	> 128	> 128	64 (≈ 92.5 µM)	64 (≈ 92.5 µM)	> 128	> 128	32 (≈ 46.2 µM)	32 (≈ 46.2 µM)
CON=C1C2C(c3ccccc3F)NC(c3ccccc3F)C1C(c1ccccc1F)NC2c1ccccc1F (configuration not stated)	32 (≈ 58.7 µM)	64 (≈ 117 µM)	16 (≈ 29.3 µM)	4 (≈ 7.33 µM)	8 (≈ 14.7 µM)	64 (≈ 117 µM)	4 (≈ 7.33 µM)	> 128
ON=C1C2C(c3ccc(Br)cc3)NC(c3ccc(Br)cc3)C1C(c1ccc(Br)cc1)NC2c1ccc(Br)cc1 (configuration not stated)	64 (≈ 82.6 µM)	> 128	128 (≈ 165 µM)	> 128	> 128	32 (≈ 41.3 µM)	> 128	> 128
ON=C1C2C(c3ccccc3)NC(c3ccccc3)C1C(c1ccccc1)NC2c1ccccc1 (configuration not stated)	> 128	> 128	> 128	> 128	> 128	> 128	> 128	> 128
